Each molecule was assayed against T1, Glycerol-3-phosphate acyltransferase 1, mitochondrial (Mus musculus, UniProt Q61586) (assay: Inhibition of GPAT in BALB/c mouse mitochondria using 14C-labeled glycerol-3-phosphate and palmitoyl-CoA incubated for 10 mins by scintillation counting method).
T1 sequence (Q61586 whole entry): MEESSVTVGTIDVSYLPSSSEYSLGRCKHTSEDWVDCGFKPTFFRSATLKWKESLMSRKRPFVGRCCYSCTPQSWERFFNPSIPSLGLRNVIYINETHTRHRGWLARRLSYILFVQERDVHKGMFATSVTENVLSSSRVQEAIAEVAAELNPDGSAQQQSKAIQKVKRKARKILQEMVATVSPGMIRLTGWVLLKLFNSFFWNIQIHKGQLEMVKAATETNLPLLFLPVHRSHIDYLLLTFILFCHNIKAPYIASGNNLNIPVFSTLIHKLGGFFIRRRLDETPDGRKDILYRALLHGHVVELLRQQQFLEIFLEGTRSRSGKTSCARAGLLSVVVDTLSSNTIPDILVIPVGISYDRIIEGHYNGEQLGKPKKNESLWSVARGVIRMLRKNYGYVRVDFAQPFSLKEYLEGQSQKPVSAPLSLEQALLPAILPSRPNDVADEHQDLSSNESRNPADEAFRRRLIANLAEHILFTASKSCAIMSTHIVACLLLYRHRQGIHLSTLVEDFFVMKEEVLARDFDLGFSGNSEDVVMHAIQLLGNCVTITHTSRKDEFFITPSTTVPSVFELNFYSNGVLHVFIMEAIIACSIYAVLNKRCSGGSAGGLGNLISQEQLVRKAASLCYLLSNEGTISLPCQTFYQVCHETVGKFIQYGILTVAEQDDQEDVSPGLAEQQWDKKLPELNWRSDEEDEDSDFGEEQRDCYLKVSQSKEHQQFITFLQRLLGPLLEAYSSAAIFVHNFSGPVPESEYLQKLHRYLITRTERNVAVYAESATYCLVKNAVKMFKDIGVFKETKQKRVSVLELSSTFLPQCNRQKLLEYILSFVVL
Summary of the method: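 Mitochondria isolated from freshly harvested BALB/c mouse liver by differential centrifugation (1000 × g, then 3500 × g, twice) and resuspended in HEPES pH 7.4 storage buffer. Reaction in 75 mM Tris/HCl pH 7.4, 4 mM MgCl₂, 2 mg/mL BSA, 14C-glycerol-3-phosphate (7.6 mCi/mmol), 50 μM palmitoyl-CoA. Inhibitor 0–40 μg/mL in DMSO. Triplicates. IC50 taken relative to DMSO vehicle control activity.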
With `CCCCCCCCS(=O)(=O)Nc1ccc(C(=O)c2ccc(-c3ccccc3)cc2)cc1C(=O)O` the IC50 was 13 µM. `CCCCCCCCS(=O)(=O)Nc1ccc(-c2ccc(-c3ccccc3)cc2)cc1C(=O)O` was tested, and the IC50 was 29.1 µM. `CCCCCCCCS(=O)(=O)Nc1ccc(-c2ccc(O)cc2)cc1C(=O)O` gave an IC50 of 47.3 µM. Work on `CCCCCCCCS(=O)(=O)Nc1ccc(-c2ccc(CCCC)cc2)cc1C(=O)O` yielded an IC50 of 9 µM. `CCCCCCCCS(=O)(=O)Nc1ccc(-c2ccc(OC)cc2)cc1C(=O)O` gave an IC50 of 19.5 µM. `CCCCCCCCS(=O)(=O)Nc1ccc(-c2ccccc2-c2ccccc2)cc1C(=O)O` showed an IC50 of 10.1 µM. `CCCCCCCCS(=O)(=O)Nc1cc(-c2ccc(CCCC)cc2)ccc1C(=O)O` was tested, and the IC50 was 15.7 µM. In the case of `CCCCCCCCS(=O)(=O)Nc1ccc(CCc2ccccc2)cc1C(=O)O`, the IC50 is reported as 37.5 µM. Work on `CCCCCCCCS(=O)(=O)Nc1cc(CCc2ccc(OC)cc2)ccc1C(=O)O` yielded an IC50 of 43 µM. Work on `CCCCCCCCS(=O)(=O)Nc1ccc(-c2cccc(F)c2)cc1C(=O)O` yielded an IC50 of 37.6 µM. Work on `CCCCCCCCS(=O)(=O)Nc1ccc(-c2ccccc2OC)cc1C(=O)O` yielded an IC50 of 27.6 µM. `CCCCCCCCS(=O)(=O)Nc1ccc(C(=O)c2ccccc2OC)cc1C(=O)O` showed an IC50 of 59.2 µM. In the case of `CCCCCCCCS(=O)(=O)Nc1cc(C(=O)c2ccc(-c3ccccc3)cc2)ccc1C(=O)O`, the IC50 is reported as 8.5 µM. In the case of `CCCCCCCCS(=O)(=O)Nc1cc(-c2cccc(F)c2)ccc1C(=O)O`, the IC50 is reported as 32.6 µM. Molecule `CCCCCCCCS(=O)(=O)Nc1ccc(CCc2ccc(OC)cc2)cc1C(=O)O` has an IC50 of 26.3 µM. For `CCCCCCCCS(=O)(=O)Nc1ccc(/C=C/c2ccccc2)cc1C(=O)O`, the IC50 was 16.3 µM. In the case of `CCCCCCCCS(=O)(=O)Nc1ccc(-c2ccccc2F)cc1C(=O)O`, the IC50 is reported as 34.6 µM. For `CCCCCCCCS(=O)(=O)Nc1ccc(-c2cccc(Cl)c2)cc1C(=O)O`, the IC50 was 8.9 µM. In the case of `CCCCCCCCS(=O)(=O)Nc1ccc(-c2ccccc2O)cc1C(=O)O`, the IC50 is reported as 61.7 µM. Molecule `CCCCCCCCS(=O)(=O)Nc1cc(-c2ccccc2Cl)ccc1C(=O)O` has an IC50 of 26.9 µM. For `CCCCCCCCS(=O)(=O)Nc1cc(-c2ccccc2-c2ccccc2)ccc1C(=O)O`, the IC50 was 17.1 µM. In the case of `CCCCCCCCS(=O)(=O)Nc1cc(-c2ccc(O)cc2)ccc1C(=O)O`, the IC50 is reported as 64.8 µM. Work on `CCCCCCCCS(=O)(=O)Nc1ccc(C(=O)c2ccc(OC)cc2)cc1C(=O)O` yielded an IC50 of 44.3 µM. `CCCCCCCCS(=O)(=O)Nc1cc(-c2ccccc2F)ccc1C(=O)O` was tested, and the IC50 was 47.2 µM. `CCCCCCCCS(=O)(=O)Nc1ccc(-c2ccc(Cl)cc2)cc1C(=O)O` showed an IC50 of 9.2 µM. Molecule `CCCCCCCCS(=O)(=O)Nc1cc(/C=C/c2ccc(OC)cc2)ccc1C(=O)O` has an IC50 of 38.7 µM. With `CCCCCCCCS(=O)(=O)Nc1ccc(C(=O)c2ccc(CCCC)cc2)cc1C(=O)O` the IC50 was 31.7 µM. Work on `CCCCCCCCS(=O)(=O)Nc1cc(-c2ccccc2OC)ccc1C(=O)O` yielded an IC50 of 16.1 µM. `CCCCCCCCS(=O)(=O)Nc1ccc(/C=C/c2ccc(OC)cc2)cc1C(=O)O` gave an IC50 of 37.1 µM. `CCCCCCCCS(=O)(=O)Nc1cc(-c2cccc(Cl)c2)ccc1C(=O)O` was tested, and the IC50 was 13.8 µM. With `CCCCCCCCS(=O)(=O)Nc1cc(CCc2ccccc2)ccc1C(=O)O` the IC50 was 37.5 µM. `CCCCCCCCS(=O)(=O)Nc1cc(-c2ccc(-c3ccccc3)cc2)ccc1C(=O)O` gave an IC50 of 13.5 µM. `CCCCCCCCS(=O)(=O)Nc1cc(-c2ccc(Cl)cc2)ccc1C(=O)O` gave an IC50 of 18.1 µM. Work on `CCCCCCCCS(=O)(=O)Nc1cc(-c2ccc(OC)cc2)ccc1C(=O)O` yielded an IC50 of 13.3 µM. With `CCCCCCCCS(=O)(=O)Nc1cc(/C=C/c2ccccc2)ccc1C(=O)O` the IC50 was 38 µM. `CCCCCCCCS(=O)(=O)Nc1cc(C(=O)c2ccc(CCCC)cc2)ccc1C(=O)O` was tested, and the IC50 was 15.8 µM.

— ChEMBL document CHEMBL3580600, “Design, Synthesis, and Evaluation of 4- and 5-Substituted o-(Octanesulfonamido)benzoic Acids as Inhibitors of Glycerol-3-Phosphate Acyltransferase” (Medchemcomm, 2014)
